This note sets out measurements from ChEMBL document CHEMBL1144697, “9-cyano-1-azapaullone (cazpaullone), a glycogen synthase kinase-3 (GSK-3) inhibitor activating pancreatic beta cell protection and replication” (J Med Chem, 2008).

As a reminder, the IC50 is the concentration at which inhibition is half-maximal.

A short description of test [1]: Activation of Pax4 RNA expression in rat beta cells at 2 uM after 4 hrs relative to control. The conditions noted are these: Pancreatic beta cell. It is filed as functional, cell-based. A digest of the protocol: (§1)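 Primary rat islets exposed to compound for 4 h. Pax4 and cyclophilin B expression measured by qRT-PCR as fold change versus vehicle-treated control (set to 1). Triplicates, mean ± SD.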

The nature of test [2]: Activation of cyclophilin B gene expression in rat beta cells at 2 uM after 4 hrs relative to control. Type of test: functional, cell-based. As to conditions: Pancreatic beta cell. In a few lines: as §1
Test [3] can be described thus: Inhibition of starfish CDK1/cyclin B. Also on record: species or system Asteroidea. A digest of the protocol:
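Kinase inhibition assays at 15 µM final ATP, run in triplicate.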

The nature of test [4]: Inhibition of glucose and palmitate-induced apoptosis in rat INS-1E cells at 2 uM by caspase activity assay. It is filed as functional. More on the design: scale not given: the % may be the effect or the level left. In a few lines: (§2)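 INS-1E cells preincubated 1 h with compound (µM), then exposed to toxic high glucose/palmitate for 24 h. Apoptosis read as cytosolic DNA fragments or caspase activity, as fold change versus untreated control ± SD. At least four wells per point; Student's t test against glucose/palmitate alone.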

Test [5] has as its system INS-1E. Description: Protection against glucose and palmitate-induced toxicity in rat INS-1E cells at 0.3 uM after 24 hrs. It is filed as functional, cell-based. A digest of the protocol:
(§3)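 INS-1E cells treated with compound over a concentration range, with or without 0.3 mM BSA-coupled palmitate plus 25 mM glucose for 24 h. Viability/metabolic activity measured as an indirect readout of mitochondrial energy production. At least four wells per point; representative of ≥3 independent studies.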

Test [6] concerns Pancreatic beta cell. Description: Stimulation of rat primary beta cell replication at 0.5 uM. It is filed as functional. A digest of the protocol: (§4)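 Isolated rat islets incubated with compound for 72 h, then disaggregated and spotted onto slides. Cells double-immunostained for C-peptide and Ki-67. Replication scored as % Ki-67+ among C-peptide+ cells, compared with untreated islets.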

Test [7] concerns the target Cyclin-dependent kinase 5/CDK5 activator 1 (Homo sapiens, UniProt Q00535). Description: Inhibition of recombinant CDK5/p25 expressed in Escherichia coli.
Test [8] in a line: Inhibition of glucose and palmitate-induced apoptosis in rat INS-1E cells at 2 uM by DNA fragmentation assay. Also on record: scale not given: the % may be the effect or the level left. Type of test: functional. A digest of the protocol: as §2
In test [9] the test system is INS-1E. The test is described as follows: Inhibition of glucose and palmitate-induced apoptosis in rat INS-1E cells by DNA fragmentation assay. It is filed as functional, cell-based. A digest of the protocol: as §2
In test [10] the test system is INS-1E. Description: Suppression of metabolic activity in rat INS-1E cells at 1 uM. It is filed as functional, cell-based. A digest of the protocol: as §3
A short description of test [11]: Activation of Pax4 RNA expression in rat INS-1E cells at 1 uM after 24 hrs relative to control. Type of test: functional, cell-based. In a few lines:
(§5)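 Compound added to INS-1E cells for 4 h or 24 h. Pax4 and cyclophilin B transcripts quantified by qRT-PCR. Reported as fold change versus vehicle-treated control, with the control level set to 1. Mean of triplicates ± SD.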

The nature of test [12]: Activation of Pax4 RNA expression in rat INS-1E cells at 1 uM after 4 hrs relative to control. It is filed as functional, cell-based. A digest of the protocol: as §5
In test [13] the target is Glycogen synthase kinase-3 (Homo sapiens, UniProt P49840+P49841). Description: Inhibition of GSK3alpha/beta in pig brain. The conditions noted are these: target entry is the homologue from another species. More on the design: species or system Sus scrofa.
For test [14], the system named is INS-1E. Description: Stimulation of rat INS-1E cell replication assessed as BrdU incorporation. It is filed as functional, cell-based. In a few lines: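 INS-1E cells exposed to compound at various concentrations for 24 h. Replication measured as BrdU incorporation, given as fold increase versus untreated cells ± SD. At least four wells per point, two independent studies, Student's t test.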

For test [15], the system named is INS-1E. The test is described as follows: Inhibition of glucose and palmitate-induced apoptosis in rat INS-1E cells by caspase activity assay. Type of test: functional, cell-based. In a few lines: as §2
Test [16] is described as follows: Activation of cyclophilin B gene expression in rat INS-1E cells at 1 uM after 24 hrs relative to control. It is filed as functional, cell-based. In a few lines:
as §5

The nature of test [17]: Activation of cyclophilin B gene expression in rat INS-1E cells at 1 uM after 4 hrs relative to control. Type of test: functional, cell-based. A digest of the protocol: as §5
Test [18] has as its system Pancreatic beta cell. The test is described as follows: Stimulation of rat primary beta cell replication at 2 uM. Type of test: functional. In a few lines:
as §4

In test [19] the test system is INS-1E. Description: Protection against glucose and palmitate-induced toxicity in rat INS-1E cells at 2 uM after 24 hrs. Type of test: functional, cell-based. A digest of the protocol: as §3
In test [20] the test system is SH-SY5Y. The test is described as follows: Inhibition of GSK3 in human SHSY5Y cells assessed as beta-casein phosphorylation level in presence of MG132. As to conditions: in the assay text read “beta-catenin” for “beta-casein”. It is filed as cell-based. In a few lines: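 Nearly confluent SH-SY5Y cells in DMEM with 10% FCS were co-treated with compound across a concentration range plus 2 µM MG132, DMSO ≤1% final. Phospho-β-catenin (Ser33/Ser37/Thr41) measured by ELISA and expressed as % of cells given MG132 alone (100%).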

Test [21] concerns INS-1E. The test is described as follows: Protection against glucose and palmitate-induced toxicity in rat INS-1E cells after 24 hrs. Type of test: functional, cell-based. In a few lines: as §3

Molecules are shown by their SMILES. Activity calls are given as the source filed them. No cut-off for these calls is given here. Where only a bound is given, the exact number is not on record here.

Cyclin-dependent kinase 5/CDK5 activator 1, sequence (Q00535 whole entry, the tested form may be a part): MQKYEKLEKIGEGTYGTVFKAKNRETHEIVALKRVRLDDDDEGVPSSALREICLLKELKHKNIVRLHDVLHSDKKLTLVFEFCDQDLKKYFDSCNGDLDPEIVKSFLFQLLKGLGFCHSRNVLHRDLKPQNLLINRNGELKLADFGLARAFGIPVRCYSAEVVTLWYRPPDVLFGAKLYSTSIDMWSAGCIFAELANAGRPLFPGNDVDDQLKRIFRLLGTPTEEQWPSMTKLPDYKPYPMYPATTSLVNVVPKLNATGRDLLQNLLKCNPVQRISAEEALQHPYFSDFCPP
Cyclin-dependent kinase 5/CDK5 activator 1, sequence (Q15078 whole entry, further chain, the tested form may be a part): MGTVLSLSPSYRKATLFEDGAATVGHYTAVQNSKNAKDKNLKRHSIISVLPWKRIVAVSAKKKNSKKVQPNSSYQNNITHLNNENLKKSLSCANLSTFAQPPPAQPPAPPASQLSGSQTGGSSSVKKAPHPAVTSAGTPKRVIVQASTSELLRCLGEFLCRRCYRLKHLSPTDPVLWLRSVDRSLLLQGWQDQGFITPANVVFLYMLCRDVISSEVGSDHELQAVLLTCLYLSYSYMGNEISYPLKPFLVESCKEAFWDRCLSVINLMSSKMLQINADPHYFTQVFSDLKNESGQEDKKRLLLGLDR

Consider `N#Cc1ccc2[nH]c3c(c2c1)CC(=O)Nc1cccnc1-3` [CAZPAULLONE], for which the Fold change in test [1] was determined as 2.4; in test [2] it was 0.73; in [11], 0.56; in test [12], 4.87; in test [16], 1.42; in test [17] it was 1.11. Further, the IC50 was 500 nM in test [3], 300 nM in test [7] and 8 nM in [13]. Besides, the Activity in test [4] is above 50%; in test [6] it was 2.5; in test [8] it was above 50%; in test [14] it was “Dose-dependent effect”; in test [20], “Dose-dependent effect”. In addition, the outcome in [5], in test [9], in [10], in test [15], in test [19] and in test [21] was Active. For the same compound, the outcome in test [18] was inactive.
